# Key:
# [1] = tested on: STING signaling (STING, pTBK1, pIRF3); experiment: STING, pTBK1 and pIRF3 western blot in CT-26 cells; format: cell-based, mouse
# Method in brief: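 Lysates were made in HEPES/Triton buffer with TCEP, protease and phosphatase inhibitors and 30 μM pan-PARP inhibitor, normalized by Bradford, and run on SDS-PAGE and nitrocellulose. Blots were probed overnight at 4°C for STING, phospho-TBK1 Ser172 and phospho-IRF3 Ser396 (1:1000 for both phospho antibodies), with tubulin as loading control, and read by HRP chemiluminescence.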
# PARP1 [2] = target: T1, PARP1 (Homo sapiens, UniProt P09874); experiment: PASTA biochemical PARP screening assay, PARP1; details: in words
# PARP7 = target: T2, PARP7 (Homo sapiens, UniProt Q7Z3E1); experiment: PASTA biochemical PARP screening assay, PARP7; details: in words
# T2 sequence (Q7Z3E1 1-657): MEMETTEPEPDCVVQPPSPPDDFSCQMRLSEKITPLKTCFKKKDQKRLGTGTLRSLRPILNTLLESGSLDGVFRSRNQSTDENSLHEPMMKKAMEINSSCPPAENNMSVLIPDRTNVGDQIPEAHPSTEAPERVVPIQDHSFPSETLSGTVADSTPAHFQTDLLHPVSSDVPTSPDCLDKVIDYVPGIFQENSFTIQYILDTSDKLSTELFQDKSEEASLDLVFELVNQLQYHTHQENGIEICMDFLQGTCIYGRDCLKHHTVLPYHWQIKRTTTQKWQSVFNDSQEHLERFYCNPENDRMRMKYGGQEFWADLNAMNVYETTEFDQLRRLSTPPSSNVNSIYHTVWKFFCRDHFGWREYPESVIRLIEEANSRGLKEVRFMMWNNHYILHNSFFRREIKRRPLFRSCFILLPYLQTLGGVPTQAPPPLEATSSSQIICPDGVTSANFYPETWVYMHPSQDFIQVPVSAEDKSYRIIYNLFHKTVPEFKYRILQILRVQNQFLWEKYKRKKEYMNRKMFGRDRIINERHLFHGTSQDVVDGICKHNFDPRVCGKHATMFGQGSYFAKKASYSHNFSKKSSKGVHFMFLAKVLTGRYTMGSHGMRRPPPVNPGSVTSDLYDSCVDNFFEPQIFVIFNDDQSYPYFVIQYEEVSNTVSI
# [3] = tested on: other PARP family members; experiment: PASTA family-wide PARP inhibitor screening, other PARP family members; format: biochemical
# PARP2 = PARP2 (Homo sapiens, UniProt Q9UGN5); experiment: PASTA biochemical PARP screening assay, PARP2; details: in words
# [4] = tested on: ISRE luciferase reporter (type I interferon); experiment: ISRE luciferase assay in ISRE-Luc CT-26 cells; format: cell-based, mouse; details: 18 h, saturating doses
# Method in brief: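 ISRE-Luc CT-26 cells were made by lentiviral ISRE-luciferase transduction with 8 μg/mL polybrene and kept under 20 μg/mL puromycin. 1.0 × 10^4 ISRE-Luc or WT CT-26 cells were grown overnight. Test compound was serially diluted in DMSO, then in medium, and added for 18 h. Lysates were read by ONE-Glo luminescence (2 s integration), with the WT CT-26 signal subtracted as background. Curves were four-parameter fits.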
# PARP12 = target: T3, PARP12 (Homo sapiens, UniProt Q9H0J9); details: in words; cited from earlier work
# T3 sequence (Q9H0J9 484-698 limits assumed): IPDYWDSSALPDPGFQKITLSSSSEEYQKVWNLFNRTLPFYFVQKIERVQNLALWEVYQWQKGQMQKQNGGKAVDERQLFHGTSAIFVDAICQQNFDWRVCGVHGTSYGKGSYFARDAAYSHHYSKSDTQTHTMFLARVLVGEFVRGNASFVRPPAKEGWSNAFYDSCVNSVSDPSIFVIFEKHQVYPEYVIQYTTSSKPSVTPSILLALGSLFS
# PARP1 [5] = target: T1, PARP1; details: in words; cited from earlier work
# secreted IFN-β = experiment: Interferon-β ELISA, CT-26 cells; format: cell-based, mouse; details: 300 nM, 16 h
# Method in brief: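 CT-26 cells were grown in RPMI-1640 + 10% FBS in 6-well plates. After 24 h, medium was replaced and cells were treated for 16 h with 300 nM test compound, with or without the covalent STING inhibitor H-151 (500 nM). Harvested medium was assayed for IFN-β with a mouse IFN-β ELISA kit. Statistics: one-way ANOVA.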
# PARP7 protein levels = experiment: Endogenous PARP7 protein levels in CT-26 cells; format: cell-based, mouse
# STAT1 and pSTAT1 = experiment: STAT1 and pSTAT1; format: cell-based, mouse; details: CT-26 cells
# Method in brief: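 CT-26 cells at 75% confluency were treated with test compound at 0.01–1 μM for 16 h (dose-response) or at 0.3 μM over 0–24 h (time course); DMXAA (10 μg/ml, 1 h) served as positive control. Lysis buffer contained protease and phosphatase inhibitors plus 30 μM pan-PARP inhibitor. Bradford-normalized lysates were run on SDS-PAGE and nitrocellulose, probed for STAT1 and phospho-STAT1 Tyr701, detected by HRP chemiluminescence, and bands quantified densitometrically.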
# [6] = tested on: CYP1A1 mRNA (AHR target gene); experiment: CYP1A1 mRNA levels in MEFs; format: cell-based, mouse; details: PARP7−/− MEFs, 1 nM TCDD
# [7] = increasing concentrations, 16 h
# T1 sequence (P09874 whole entry): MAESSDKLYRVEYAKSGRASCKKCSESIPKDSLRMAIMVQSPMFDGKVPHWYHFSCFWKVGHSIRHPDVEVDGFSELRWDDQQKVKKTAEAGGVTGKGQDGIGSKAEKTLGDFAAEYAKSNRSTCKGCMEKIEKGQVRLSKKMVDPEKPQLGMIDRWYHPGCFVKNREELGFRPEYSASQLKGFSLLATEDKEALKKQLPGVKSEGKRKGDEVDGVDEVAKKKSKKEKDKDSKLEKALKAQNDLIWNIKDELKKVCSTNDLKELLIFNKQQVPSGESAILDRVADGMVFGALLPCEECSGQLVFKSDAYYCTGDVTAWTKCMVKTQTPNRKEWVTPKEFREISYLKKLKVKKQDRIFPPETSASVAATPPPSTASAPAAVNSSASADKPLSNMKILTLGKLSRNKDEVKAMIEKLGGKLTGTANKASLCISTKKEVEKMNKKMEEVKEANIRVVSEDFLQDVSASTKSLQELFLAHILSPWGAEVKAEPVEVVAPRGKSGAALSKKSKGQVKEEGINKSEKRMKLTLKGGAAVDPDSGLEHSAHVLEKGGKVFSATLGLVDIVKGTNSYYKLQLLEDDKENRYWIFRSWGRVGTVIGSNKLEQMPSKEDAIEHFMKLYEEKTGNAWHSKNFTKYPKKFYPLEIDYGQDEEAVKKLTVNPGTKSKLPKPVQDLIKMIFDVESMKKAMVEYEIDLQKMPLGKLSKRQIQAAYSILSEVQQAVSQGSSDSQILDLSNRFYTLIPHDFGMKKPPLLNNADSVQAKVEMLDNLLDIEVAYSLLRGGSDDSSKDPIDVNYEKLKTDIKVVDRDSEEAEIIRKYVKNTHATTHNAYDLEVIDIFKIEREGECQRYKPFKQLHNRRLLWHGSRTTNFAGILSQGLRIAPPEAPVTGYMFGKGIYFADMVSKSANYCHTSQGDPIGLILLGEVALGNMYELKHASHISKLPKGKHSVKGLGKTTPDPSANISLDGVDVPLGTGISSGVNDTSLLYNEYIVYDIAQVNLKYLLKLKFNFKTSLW
# PARP2, sequence (Q9UGN5 whole entry): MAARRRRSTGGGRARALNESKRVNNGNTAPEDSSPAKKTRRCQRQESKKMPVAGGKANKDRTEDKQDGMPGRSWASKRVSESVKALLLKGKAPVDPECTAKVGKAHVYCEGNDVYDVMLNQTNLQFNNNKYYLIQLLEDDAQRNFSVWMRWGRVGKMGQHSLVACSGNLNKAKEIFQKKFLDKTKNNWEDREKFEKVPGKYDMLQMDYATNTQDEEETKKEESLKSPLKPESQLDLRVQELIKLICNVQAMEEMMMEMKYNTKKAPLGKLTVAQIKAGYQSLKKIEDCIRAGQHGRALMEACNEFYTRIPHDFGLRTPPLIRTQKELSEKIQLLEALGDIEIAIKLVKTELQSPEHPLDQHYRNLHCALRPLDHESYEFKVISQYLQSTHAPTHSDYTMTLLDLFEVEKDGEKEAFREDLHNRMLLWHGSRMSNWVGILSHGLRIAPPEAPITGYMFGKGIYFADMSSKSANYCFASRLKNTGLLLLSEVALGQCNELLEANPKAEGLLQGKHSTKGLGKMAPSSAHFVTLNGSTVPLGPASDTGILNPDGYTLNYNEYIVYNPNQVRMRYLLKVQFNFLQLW
smiles,measurement,setting,value
"Cc1ccc2c(=O)c3cccc(CC(=O)O)c3oc2c1C [DMXAA, 5,6-Dimethylxanthenone-4-acetic Acid]",STING levels,[1],substantially decreased
same,pIRF3,[1],robustly induced
same,pTBK1,[1],robustly induced
N#Cc1ccc(N2CCN(C(=O)c3cc(Cc4n[nH]c(=O)c5ccccc45)ccc3F)CC2)nc1 [Phthal01],potency against PARP1,PARP1 [2],double-digit nanomolar
same,potency against PARP7,PARP7,double-digit nanomolar
same,fold more potent against PARP7 compared to all other PARP family members,[3]; other than PARP1 and PARP2,at least 12 fold
same,potency against PARP2,PARP2,double-digit nanomolar
C[C@@H](COCCC(=O)N1CCN(c2ncc(C(F)(F)F)cn2)CC1)Nc1cn[nH]c(=O)c1C(F)(F)F [RBN-2397],magnitude of ISRE luciferase response compared to KMR-206,[4],~ 2 fold
same,"inhibition of PARP12, previous study",PARP12,double digit nanomolar inhibition
same,"inhibition of PARP1, previous study",PARP1 [5],double digit nanomolar inhibition
same,levels of secreted IFN-β,secreted IFN-β,to a greater extent than KMR-206
same,time of maximal PARP7 protein levels after addition,PARP7 protein levels; 0.3 μM time-course,~ 16 h
same,endogenous PARP7 levels,PARP7 protein levels; [7],dramatically increased
same,increase in PARP7 protein abundance compared to KMR-206,PARP7 protein levels; saturating doses,2 fold
same,time of noticeable increase in STAT1,STAT1 and pSTAT1; 300 nM,16 h
same,time of noticeable increase in pSTAT1,STAT1 and pSTAT1; 300 nM,4 h
same,STAT1 and pSTAT1 levels,STAT1 and pSTAT1; [7],dose-dependently increased
same,IC50,[3]; read-out: IC50 most other PARP family members (does not inhibit up to),> 3000 nM
"Clc1cc2c(cc1Cl)Oc1cc(Cl)c(Cl)cc1O2 [TCDD, 2,3,7,8-tetrachlorodibenzo-p-dioxin]","CYP1A1 mRNA levels, TCDD alone",[6],robust induction of CYP1A1
